# Measurements from different studies.
# Each line is one published result; the experiments were not run side by side. pEC50, pIC50, pKd, pKi: −log10 of the molar value.
# MDH2: Malate dehydrogenase, mitochondrial (MDH2, Sus scrofa, UniProt P00346)
# Gpr84: G-protein coupled receptor 84 (Gpr84, Mus musculus, UniProt Q8CIM5)
Compound,target,test,setting,endpoint,result
CCCN1CCN(c2ccc(-c3cncc(Cl)c3N3CCC4(CCNC4=O)CC3)cc2)CC1,"Serine/threonine-protein kinase D2 (PRKD2, Homo sapiens, UniProt Q9BZL6)",cell-free assay,lysate,pKd,4.70
Cc1cnc(-c2ccc(-c3ccc(NC(=O)Nc4c(F)cc(F)cc4F)cc3F)c3c2C(=O)NC3)[nH]1,"Proto-oncogene tyrosine-protein kinase Src (SRC, Homo sapiens, UniProt P12931)","binding, competition with immobilised ligand",,pKd,6.96
O=C(Nc1ccc(Sc2nc3ccccc3s2)c(Cl)c1)c1cccc(Br)c1O,MDH2,"enzyme activity, inhibitor",,pIC50,< 4.20
Cc1cc2nc3c(=O)[nH]c(=O)nc-3n(C[C@H](O)[C@H](O)[C@H](O)COP(=O)(O)OP(=O)(O)OC[C@H]3O[C@@H](n4cnc5c(N)ncnc54)[C@H](O)[C@@H]3O)c2cc1C,"Ataxin-2 (Homo sapiens, UniProt Q99700)",binding,lysate,pKd,7.66
COc1c(Br)cccc1C(=O)Nc1ccc(Sc2nc3ccccc3s2)c(Cl)c1,MDH2,"enzyme activity, inhibitor",,pIC50,< 4.20
CC(C)C[C@H](NC(=O)[C@@H](N)CCCNC(=N)N)C(=O)N[C@@H](Cc1ccc(O)cc1)C(=O)N[C@@H](Cc1ccc(O)cc1)C(=O)N[C@@H](Cc1ccccc1)C(=O)N[C@@H](Cc1c[nH]c2ccccc12)C(=O)N[C@@H](CC(=O)O)C(=O)O,"DNA dC->dU-editing enzyme APOBEC-3G (APOBEC3G, Homo sapiens, UniProt Q9HC16)","enzyme activity, inhibitor",,pKi,~6.19
CC(=O)N[C@@H](CCCNC(=N)N)C(=O)NCC(=O)NCC(=O)N1CCC[C@H]1B(O)O,"Dipeptidyl peptidase 4 (DPP4, Homo sapiens, UniProt P27487)","enzyme activity, inhibitor, fluorescence",,pKi,6.49
CNC(=O)c1cc2c(Oc3ccc(NC(=O)C4(C(=O)Nc5ccc(F)cc5)CC4)cc3)ccnc2cc1OC,"Tyrosine-protein kinase Mer (MERTK, Homo sapiens, UniProt Q12866)","enzyme activity, inhibitor, radiometric",,pIC50,9.05
O=S(=O)(Nc1ccc(-c2nc3cc(NS(=O)(=O)c4ccccc4)ccc3o2)cc1)c1ccccc1,MDH2,"enzyme activity, inhibitor",,pIC50,< 4.20
CC(O)CN1CCC(CC[S+]([O-])C(c2ccc(F)cc2)c2ccc(F)cc2)CC1 (centres unmarked),"Transporter (Slc6a2, Rattus norvegicus, UniProt Q63380)","ligand displacement, radioligand",,pKi,< 4.00
CCCCCCCCNc1cc(=O)[nH]c(=O)[nH]1,Gpr84,"cAMP, agonist",,pEC50,7.18
O=C(/C=C/c1ccc(-n2ccnc2)cc1)N1CCN(C(=O)c2ccco2)CC1,"Protein ENL, YEATS (MLLT1, Homo sapiens, UniProt Q03111)","binding, BLI",,pKd,4.85
CC(C)(C)n1nc(-c2cnc3cc(OC4CC4)ccc3c2)c(C(N)=O)c1N,"Calcium/calmodulin-dependent protein kinase kinase 2 (CAMKK2, Homo sapiens, UniProt Q96RR4)",cell-free assay,,pIC50,< 5.00
CCCCCCCCCC(=O)O,Gpr84,"cAMP, agonist",,pEC50,< 5.00
